Data from ChEMBL document CHEMBL5661968, “Antitumor activity of ZSTK474, a new phosphatidylinositol 3-kinase inhibitor” (J Natl Cancer Inst, 2006).
Calls of active or inactive are those of the source. The rule behind the calls is not given here.

Experiments:
MCF7 = assay: Growth inhibition of human MCF7 cells measured after 48 hrs by sulforhodamine B assay; format: functional
How it was run: (§1)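 JFCR39 panel lines were grown in RPMI 1640 with 5% FBS, penicillin and streptomycin at 37 °C in 5% CO2. After 48 h of drug exposure, total cellular protein was measured by sulforhodamine B staining. GI50 was calculated by a previously described method.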

SNB-75 = assay: Growth inhibition of human SNB-75 cells measured after 48 hrs by sulforhodamine B assay; format: functional; how it was run: as §1
SNB-78 = assay: Growth inhibition of human SNB-78 cells measured after 48 hrs by sulforhodamine B assay; format: functional; how it was run: as §1
NCI-H23 = assay: Growth inhibition of human NCI-H23 cells measured after 48 hrs by sulforhodamine B assay; format: functional; how it was run: as §1
NCI-H226 = assay: Growth inhibition of human NCI-H226 cells measured after 48 hrs by sulforhodamine B assay; format: functional; how it was run: as §1
DU-145 = assay: Growth inhibition of human DU-145 cells measured after 48 hrs by sulforhodamine B assay; format: functional; how it was run: as §1
MEF = assay: Inhibition of PI3K in platelet-derived growth factor induced mouse MEF cells assessed as reduction in PIP3 formation at 1 uM preincubated with compound for 15 mins followed by induction by immunoprecipitation based liquid scintillation spectroscopic analysis; format: cell-based
How it was run: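 Murine embryonic fibroblasts labelled 4 h at 37 °C in phosphate-free DMEM with 25 mM HEPES pH 7.4 and [32P]orthophosphate (0.1 mCi/mL); 1 μM compound for 15 min before PDGF (10 ng/mL) stimulation; PIP3 formation measured.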

A549 [1] = assay: Induction of apoptosis in human A549 cells assessed as increase in apoptotic cells at 10 uM measured after 48 hrs by propidium iodide staining based flow cytometric analysis; format: functional, cell-based
How it was run: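 Cells harvested, washed in ice-cold PBS, fixed in 70% ethanol, washed twice in ice-cold PBS, treated with RNase A (500 μg/mL) at 37 °C for 1 h, stained with propidium iodide (25 μg/mL); DNA content read by flow cytometry.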

A549 [2] = assay: Inhibition of AKT in human A549 cells at 0.5 uM measured after 5 mins by Western blotting analysis; format: cell-based
A549 [3] = assay: Downregulation of cyclin D1 expression in human A549 cells measured after 3 hrs by immunoblotting analysis; format: functional, cell-based; conditions: dose <= 2.0 µM
How it was run: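 A549 cells were lysed in Tris-HCl pH 7.4 buffer with NaF, pyrophosphate, Na3VO4, EDTA, aprotinin, PMSF, 0.5% NP-40 and 0.1% SDS. Lysates were run on SDS-PAGE and blotted to PVDF. Blots were probed with rabbit anti-cyclin D1 polyclonal (1:200), then HRP anti-rabbit IgG, and detected by ECL chemiluminescence.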

[4] = Toxicity in nude mouse xenografted with human PC-3 cells assessed as change in body weight at 400 mg/kg, po administered on day 0 to 13 except for day 3 and 10 measured after 28 days (reference value: 17 %); format: organism-based; conditions: in vivo, 672 h, time 28 day
B16-F10 [5] = assay: Antitumor activity against mouse B16-F10 cells implanted in BDF1 mouse assessed as tumor size relative to control (T/C) at 100 mg/kg, po administered daily measured after 14 days; conditions: 336 h
B16-F10 [6] = assay: Antitumor activity against mouse B16-F10 cells implanted in BDF1 mouse assessed as tumor size relative to control (T/C) at 200 mg/kg, po administered daily measured after 14 days; conditions: 336 h

- GI50 (MCF7): 45.7 nM
- GI50 (NCI-H23): 339 nM
- GI50 (NCI-H226): 120 nM
- GI50 (DU-145): 912 nM
Compound: FC(F)c1nc2ccccc2n1-c1nc(N2CCOCC2)nc(N2CCOCC2)n1 [ZSTK-474]
- GI50 (SNB-75): 45.7 nM
- GI50 (SNB-78): 55 nM
- inhibition (MEF): Active
- Activity (A549 [1]): inactive
- inhibition (A549 [2]): inactive
- Activity (A549 [3]): Dose-Dependent Effect
- Activity [4]: 17%
- T/C at 100 mg/kg (B16-F10 [5]): 28.5%
- T/C at 200 mg/kg (B16-F10 [6]): 7.1%
